Assay outcomes (PubChem)
Shown are actives, neighbours in structure and some others; about 4.1% of the full set was active somewhere.
APP 5'UTR act – activates APP 5'UTR luciferase reporter | SH-SY5Y APP 5'UTR luciferase reporter, luminescence; zero percent = DMSO vehicle wells | activation, % at 2 µM | actives 1% (n = 190,000);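 active = activation above a set limit, based on mean plus 3 SD of controls, cut at about 140% in these data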
FLuc inhib CS – inhibits firefly luciferase, flagging false hits in luciferase inhibition screens; inhibition, % at 10 µM; actives 1.5% (n = 200,000); ATPLite firefly luciferase biochemical luminescence, 10 min; P08659;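 active = inhibition above about 50% when tested at 10 µM, limit read from the data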
Target sequence (P08659 whole entry, looked up): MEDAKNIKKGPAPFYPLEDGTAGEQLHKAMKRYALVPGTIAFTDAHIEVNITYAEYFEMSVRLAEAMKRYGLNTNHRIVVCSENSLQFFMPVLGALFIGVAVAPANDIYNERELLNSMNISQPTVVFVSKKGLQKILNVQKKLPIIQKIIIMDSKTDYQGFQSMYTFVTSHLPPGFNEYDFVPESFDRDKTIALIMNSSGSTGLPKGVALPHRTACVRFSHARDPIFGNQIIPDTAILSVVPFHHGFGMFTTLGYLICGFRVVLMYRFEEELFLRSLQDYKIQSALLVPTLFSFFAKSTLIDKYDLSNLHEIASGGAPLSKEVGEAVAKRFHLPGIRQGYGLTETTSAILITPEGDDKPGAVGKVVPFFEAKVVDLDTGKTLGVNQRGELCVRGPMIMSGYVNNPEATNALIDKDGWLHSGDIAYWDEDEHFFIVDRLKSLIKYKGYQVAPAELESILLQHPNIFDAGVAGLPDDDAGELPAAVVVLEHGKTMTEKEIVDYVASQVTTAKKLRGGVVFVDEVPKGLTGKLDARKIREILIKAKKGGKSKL
STAT1 act – increases IFN-gamma driven STAT1 reporter signal | NIH 3T3 STAT1-luciferase reporter, luminescence; 100% = IFN-gamma alone, no compound | activation (% of control), % at 5.5 µM | actives 2.6% (n = 200,000) | AID 932;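 active = activation above the screen-wide mean activation plus 3 SD, cut at about 130% in these data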;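 note: raw ratio to IFN-gamma control signal so 100% means no change and 0% no light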
NF-kB expr up – compounds increasing NF-kB expression in human neuronal cells; NF-kB reporter expression; stronger effect = higher value; fold change at 12.5 µM; actives 1.6% (n = 190,000); AID 1239; in the data active = fold change above about 3.3
FLuc stim CS – affects firefly luciferase, flagging false hits in luciferase stimulation screens; ATPlite luciferase biochemical, luminescence, 10 min; 0 = ATP-free wells, 1 = DMSO control; activation factor at 10 µM; 200,000 tested, under 10 active; P08659;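 active = luciferase activation factor, scaled between plate controls, of at least 2 with compound at 10 µM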
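Assay system – cell-free luciferase reagent · Medium – PBS-based ATP solution · Dosing – test compounds dosed from 2 mM stocks in 100% DMSO · Timing – 10 min, room temperature · Technique – light output (luminescence) · Measure – luminescence gain marking luciferase activators · Controls – No-ATP low control, compound-free enzyme-plus-ATP high control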
An asterisk follows results filed as active; x = no result given.

SMILES	APP 5'UTR act	FLuc inhib CS	STAT1 act	NF-kB expr up	FLuc stim CS
Cc1cc(O)c(/C=N/Nc2ccccc2)c(=O)o1	-13	51*	88	1.3	0.5
Cc1ccc(C(=O)Nc2nc(C(C)(C)C)cs2)s1	106	22	146*	5*	0.8
O=C(CSc1nncc2ccccc12)N1CCCCC1	22	6	130*	1.9	0.9
CCc1c(C)nc(Nc2nc(C)c3ccc(OC)cc3n2)[nH]c1=O	-3	1	119	0.52	1
CCOC(=O)c1oc2ccccc2c1NC(=O)COC	2	1	104	1	1
COc1ccc(NC(=O)Nc2ccc3nccnc3c2)cc1	97	57*	130*	1.7	0.4
Cc1ccc(CSc2nnc(SCC(=O)N/N=C/C=C/c3ccco3)s2)cc1	-22	16	108	0.9	0.8
O=C(CCN1CCN(c2ccccc2)CC1)Nc1ccccc1F	21	-5	102	1.3	1.1
C/C(O)=C\c1nc2ccccc2oc1=O	-1	-5	96	3.6*	1
CN1C(=O)CSc2ccc(NC(=O)Nc3ccccn3)cc21	29	20	142*	1.4	0.8
CCS(=O)(=O)n1nc(-c2ccccc2)cc1N	11	0	106	1.1	1
Cc1ccc(C2CC(c3ccccc3Cl)n3nc(N)nc3N2)cc1 (stereo unspecified)	4	-5	95	1	1
O=c1[nH][nH]cc1C=Nc1ccccc1O	22	-2	82	6.2*	1
C=C(C)C1CC=C(C)/C(=N/NC(=O)c2cccs2)C1 (stereo unspecified)	63	43	129*	3.2	0.6
Cc1ccc(S(=O)(=O)NCCC(=O)Nc2ccc(C)cc2C(=O)c2ccccc2)cc1	-10	-4	106	0.89	1
CCCCn1c(=O)c2ccccc2c2ccccc2c1=O	16	-5	97	1.2	1
CCC(=O)Nc1ccc2c(c1)nc1n2CCSC1	-1	-3	108	1.1	1
COC(=O)c1cc(CSc2nc3ccccc3[nH]2)oc1C	x	53*	108	1.7	0.5
CN(C)C(=S)Nc1ccc2c(c1)OCO2	19	-1	104	1.1	1
Cc1nn(-c2cccc(Cl)c2)c2nc(C(F)(F)F)[nH]c(=O)c12	11	0	97	1	1
COc1ccc(-c2ccc3ccccc3n2)cc1	206*	72*	78	10*	0.3
CCOC(=O)c1sc(=NC(=O)c2cccc(C)c2)n(C)c1C	162*	40	142*	3.5*	0.6
COC(=O)c1sc(NC(=O)c2oc3ccccc3c2C)nc1C	27	6	144*	2.5	0.9
CCOc1ccc(NC(=S)NCc2nc3ccccc3[nH]2)cc1	-5	-3	98	0.73	1
Cc1ccc(-c2nnn(CC(=O)NCC3CC3)n2)o1	19	-5	99	1.2	1.1
SMILES	APP 5'UTR act	FLuc inhib CS	STAT1 act	NF-kB expr up	FLuc stim CS
CCOC(=O)c1ccccc1NC(=O)c1n[nH]c(=O)c2ccccc12	0	-2	85	3.7*	1
O=C1C2C3CCC(C3)C2C(=O)N1c1ccc(OS(=O)(=O)c2ccccc2)cc1 (stereo unspecified)	106	10	137*	1.7	0.9
CCN(CC)c1ccc(NC(=S)NC(=O)c2ccco2)cc1	97	8	142*	1.6	0.9
COc1ccc2c(c1)Cc1sc(NC(=O)c3cccs3)nc1-2	115	10	149*	1.6	0.9
CN(C)c1ccc(NC(=S)NC(=O)/C=C/c2ccc(Cl)cc2)cc1	69	2	142*	1.8	1
Cc1cc(C)c(C#N)c(SCC(=O)c2ccccc2)n1	0	-8	102	1	1.1
CCC(=O)Nc1cc(C(=O)OCC(=O)c2ccccc2)ccc1C	47	16	144*	0.72	0.8
O=C(Nc1ccccc1)Nc1nnc(-c2ccccc2)o1	11	1	107	0.97	1
COCCNC(=S)Nc1ccc(S(=O)(=O)Nc2cnc3ccccc3n2)cc1	9	-4	101	1	1
c1ccc(-c2ccccc2-c2nc(-c3cccnc3)no2)cc1	-12	-8	100	0.86	1.1
COc1ccc(-c2cc(C(F)(F)F)nc(-n3cc(Cl)cn3)n2)cc1	-5	0	93	1.3	1
CCc1n[n+](CC(=O)c2ccccc2)c(N)s1	142*	70*	45	1.1	0.3
Cc1ccc(C)c(NC(=O)c2ccccn2)c1	17	8	112	1.6	0.9
CSc1ccc(/C=N/NC(=O)c2ccc(O)cc2)cc1	46	71*	126	2.3	0.3
CCCCc1ccc(-c2nc(N)n[nH]2)cc1	67	68*	124	2.3	0.3
O=C(CN1CCN(c2ncccn2)CC1)Nc1ccccc1-n1cccc1	6	-7	97	0.77	1.1
CCOC(=O)c1sc(=NC(=O)c2ccc(C)cc2)n(C)c1C	75	21	139*	3.7*	0.8
Cc1nn(CCC(=O)O)c(C)c1C	-4	-9	97	0.96	1.1
CC1N/C(=C\C(=O)c2ccccc2)N(O)C1(C)C (stereo unspecified)	91	63*	134*	1.8	0.4
N/C(=N\O)c1ccc(NC(=O)c2cccs2)cc1	51	28	130*	2.3	0.7
C/C(=N\NC(=O)COc1ccccc1[N+](=O)[O-])c1cccs1	41	19	144*	1.9	0.8
COc1ccccc1NC(=O)CSc1nnc(-c2ccncc2)o1	18	0	106	1.1	1
COc1cc(C=O)ccc1OCCCCOc1ccccc1[N+](=O)[O-]	-15	3	99	1.1	1
Cc1ccc(Cn2cc(SCC(N)=O)c3ccccc32)cc1	-2	-1	93	1.3	1
Oc1c(C=Nc2ccccc2)sc2ccccc12	77	95*	118	4.6*	0.1
SMILES	APP 5'UTR act	FLuc inhib CS	STAT1 act	NF-kB expr up	FLuc stim CS
CCCC(=O)Nc1cc(C)c(NC(=O)C23CC4CC(CC(C4)C2)C3)cn1	-1	-7	101	0.85	1.1
C=CCNc1nc(-c2sc(NC(C)=O)nc2C)cs1	10	-2	123	1.4	1
Cc1ccc(Nc2n[nH]c(C)c2[N+](=O)[O-])cc1	54	10	147*	3.1	0.9
COc1cccc(N(CC(=O)N2CCN(C)CC2)S(=O)(=O)c2ccccc2)c1	5	-4	101	1.1	1
O=C(c1ccc([N+](=O)[O-])cc1[N+](=O)[O-])N1CCCC1	16	-6	100	1.1	1.1
O=C(Nc1nnc(-c2ccco2)s1)C1CCCCC1	108	4	144*	1.5	1
Cc1cccc(-c2noc(CN(C(=O)c3ccc4c(c3)OCO4)C(C)C)n2)c1	-2	0	101	1	1
CCC(C(=O)OCC(=O)Nc1ccc(C(N)=O)cc1)c1ccccc1 (stereo unspecified)	-5	-7	100	0.98	1.1
Oc1ccc(-c2nccc(-c3cccs3)n2)cc1	83	5	141*	2.9	0.9
Cc1ccccc1-n1c(C)cc(/C=C(\C#N)C(=O)NCC2CCCO2)c1C (stereo unspecified)	123	75*	149*	1.1	0.2
